Assay results: ChEMBL document CHEMBL1129636 (J Med Chem, 1996)

Tests used:
[1] = target: T1, Glutamate receptor ionotropic, kainate 2 (Homo sapiens, UniProt Q13002); test: Electrophysiological activity at 10 uM domoate from HEK293 cells transfected with Ionotropic glutamate receptor kainate 2; assay type: functional, cell-based
Outline: (§1)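 Whole-cell voltage clamp (tight-seal patch clamp) of HEK293 line EAA4-9 stably expressing human GluR6, with cells plated on glass coverslips. Bath: NaCl 138, CaCl2 5, MgCl2 1, KCl 5, HEPES 10, glucose 10 mM, pH 7.4. Pipette: KCl 140, MgCl2 1, HEPES 10, EGTA 0.1 mM, pH 7.2. Test agonist at 1, 10 or 30 uM by bath perfusion with 2.5 uM concanavalin A. Inward current expressed as percent of the response to 1 uM domoate.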

[2] = target: T1, Glutamate receptor ionotropic, kainate 2; test: Inhibition of [3H]kainate binding at ionotropic glutamate receptor kainate 2
Outline: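 Frozen EAA4-9 cells (HEK293 stably expressing human GluR6) lysed in ice-cold water and pelleted at 50000g. Membranes washed in 50 mM Tris-HCl, pH 7.5 at 5 °C, to remove glutamate. Nonspecific binding defined with 1 mM L-glutamate, and bound ligand separated by centrifugation. Ki reported.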

[3] = target: Glutamate receptor ionotropic, kainate 2 (Rattus norvegicus, UniProt P42260); test: Inhibition of [3H]kainate binding at rat forebrain ionotropic glutamate receptor kainate 2
[4] = target: T1, Glutamate receptor ionotropic, kainate 2; test: Electrophysiological activity at 1 uM domoate from HEK293 cells transfected with ionotropic glutamate receptor kainate 2; assay type: functional, cell-based; outline: as §1
[5] = target: T1, Glutamate receptor ionotropic, kainate 2; test: Electrophysiological activity at 30 uM domoate from HEK293 cells transfected with ionotropic glutamate receptor kainate 2; assay type: functional, cell-based; outline: as §1

T1 sequence (Q13002 whole entry, the tested form may be a part): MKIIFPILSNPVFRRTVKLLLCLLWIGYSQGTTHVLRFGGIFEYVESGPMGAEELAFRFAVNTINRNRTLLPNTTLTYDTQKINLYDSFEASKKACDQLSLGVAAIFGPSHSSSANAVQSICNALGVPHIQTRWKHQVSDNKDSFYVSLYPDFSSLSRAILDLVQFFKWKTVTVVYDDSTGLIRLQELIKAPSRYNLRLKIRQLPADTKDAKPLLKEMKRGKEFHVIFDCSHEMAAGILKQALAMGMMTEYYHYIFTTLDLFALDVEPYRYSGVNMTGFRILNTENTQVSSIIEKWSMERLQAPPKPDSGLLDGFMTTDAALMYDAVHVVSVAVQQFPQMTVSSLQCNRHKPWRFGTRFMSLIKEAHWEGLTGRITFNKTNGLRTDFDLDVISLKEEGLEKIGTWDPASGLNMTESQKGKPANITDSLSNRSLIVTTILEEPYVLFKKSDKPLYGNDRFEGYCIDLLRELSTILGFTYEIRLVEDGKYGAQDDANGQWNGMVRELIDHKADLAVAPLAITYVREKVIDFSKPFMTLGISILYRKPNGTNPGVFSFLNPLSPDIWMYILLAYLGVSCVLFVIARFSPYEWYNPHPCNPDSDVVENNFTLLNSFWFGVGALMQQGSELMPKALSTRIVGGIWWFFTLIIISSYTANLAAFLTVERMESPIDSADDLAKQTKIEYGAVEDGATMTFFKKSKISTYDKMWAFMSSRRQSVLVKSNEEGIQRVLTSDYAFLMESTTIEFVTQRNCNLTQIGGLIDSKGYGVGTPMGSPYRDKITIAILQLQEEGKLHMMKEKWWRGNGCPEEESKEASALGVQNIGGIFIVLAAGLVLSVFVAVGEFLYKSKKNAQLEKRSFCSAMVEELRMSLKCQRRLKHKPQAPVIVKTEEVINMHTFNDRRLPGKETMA
Glutamate receptor ionotropic, kainate 2 (Rattus norvegicus, UniProt P42260), sequence (P42260 whole entry): as the sequence (Q13002 whole entry, the tested form may be a part) above, with F5S, I7V, P11L, R14S, T16S, V17I, L19V, A494V counted along it

Row | SMILES | Response [1] | Ki [2] [nM] | Ki [3] [nM] | Response [4] | Response [5]
1 | C=C(c1ccc(OCCCCCc2ccccc2)cc1)[C@H]1CN[C@H](C(=O)O)[C@H]1CC(=O)O | 13% | 1300 | 126 | 0% | 27%
2 | C=C(c1cccc(OCCC(c2ccccc2)c2ccccc2)c1)[C@H]1CN[C@H](C(=O)O)[C@H]1CC(=O)O | 6% | 2420 | 210 | 3% | 14%
3 | C=C(c1cccc(C)c1)[C@H]1CN[C@H](C(=O)O)[C@H]1CC(=O)O | 75% | 123 | 2.2 | 29% | 74%
4 | C=C(c1ccccc1)[C@@H]1CN[C@H](C(=O)O)[C@H]1CC(=O)O | Neurotoxic | 6970 | 230 | Neurotoxic | Neurotoxic
5 | C=C(c1cccc(OCCC(c2ccccc2)c2ccccc2)c1)[C@@H]1CN[C@H](C(=O)O)[C@H]1CC(=O)O | 0% | > 10000 | 3000 | 0% | 0%
6 | C=C(c1ccccc1)[C@H]1CN[C@H](C(=O)O)[C@H]1CC(=O)O | 81% | 29.8 | 1.6 | 48% | 80%
7 | C=C(c1cccc(-c2ccccc2)c1)[C@H]1CN[C@H](C(=O)O)[C@H]1CC(=O)O | 98% | 90.6 | 2.1 | 65% | 103%
8 | C=C(c1ccc(OCCc2ccccc2)cc1)[C@H]1CN[C@H](C(=O)O)[C@H]1CC(=O)O | 52% | 126 | 6.2 | 16% | 66%
9 | C=C(c1ccc(Oc2ccccc2)cc1)[C@H]1CN[C@H](C(=O)O)[C@H]1CC(=O)O | 59% | 210 | 11.9 | 15% | 62%
10 | C=C(c1ccc(C(C)(C)C)cc1)[C@H]1CN[C@H](C(=O)O)[C@H]1CC(=O)O | 31% | 263 | 18.5 | 8% | 46%
11 | C=C(c1cccc(OCCc2ccccc2)c1)[C@H]1CN[C@H](C(=O)O)[C@H]1CC(=O)O | 43% | 667 | 16 | 6% | 70%
12 | C=C(c1ccc(OCCc2ccccc2)c(C)c1)[C@H]1CN[C@H](C(=O)O)[C@H]1CC(=O)O | 64% | 129 |  | 12% | 71%
13 | C=C(c1cccc(OCCCC)c1)[C@H]1CN[C@H](C(=O)O)[C@H]1CC(=O)O | 8% | 275 | 23.3 | 5% | 40%
14 | C=C(c1ccc(Cl)cc1)[C@H]1CN[C@H](C(=O)O)[C@H]1CC(=O)O | 78% | 31.7 | 3.9 | 52% | 83%
15 | C=C(CC)c1ccc(C(=C)[C@H]2CN[C@H](C(=O)O)[C@H]2CC(=O)O)cc1 | 38% | 288 | 9 | 15% | 52%
16 | C=C(c1ccc(-c2ccccc2)cc1)[C@H]1CN[C@H](C(=O)O)[C@H]1CC(=O)O | 58% | 131 | 9.1 | 36% | 66%
17 | C=C(c1ccc(OCCCC)cc1)[C@H]1CN[C@H](C(=O)O)[C@H]1CC(=O)O | 86% | 147 | 2.8 | 33% | 99%
18 | C=C(c1ccc(C)c(C)c1)[C@H]1CN[C@H](C(=O)O)[C@H]1CC(=O)O | 89% | 108 | 2.3 | 50% | 98%

Row | SMILES | Response [1] | Ki [2] [nM] | Ki [3] [nM] | Response [4] | Response [5]
19 | C=C(c1ccc(CCCC)cc1)[C@H]1CN[C@H](C(=O)O)[C@H]1CC(=O)O | 57% | 146 | 4.8 | 11% | 63%
20 | CC(c1cccc(-c2ccccc2)c1)[C@H]1CN[C@H](C(=O)O)[C@H]1CC(=O)O (some centres undefined) | 14% | > 10000 |  | 12% | 16%
21 | C=C(C)[C@H]1CN[C@H](C(=O)O)[C@H]1CC(=O)O | 85% |  |  | 39% | 101%
22 | C=C(c1ccc(OC)cc1)[C@H]1CN[C@H](C(=O)O)[C@H]1CC(=O)O | 76% | 57.4 | 3.9 | 37% | 82%
23 | C=C(c1cccc(OC)c1)[C@H]1CN[C@H](C(=O)O)[C@H]1CC(=O)O | 77% | 93.5 | 3.5 | 46% | 87%
24 | C=C(c1ccc(F)cc1)[C@H]1CN[C@H](C(=O)O)[C@H]1CC(=O)O | 76% | 38.4 | 2.7 | 43% | 78%
25 | CC(c1ccccc1)[C@H]1CN[C@H](C(=O)O)[C@H]1CC(=O)O (some centres undefined) | 0% | > 10000 |  | 0% | 0%
26 | C=C(c1ccc(CCC)cc1)[C@H]1CN[C@H](C(=O)O)[C@H]1CC(=O)O | 54% | 147 | 3.6 | 24% | 66%
27 | C=C(c1ccc(C)cc1)[C@H]1CN[C@H](C(=O)O)[C@H]1CC(=O)O | 72% | 41.1 | 2.6 | 61% | 76%
28 | C=C(c1ccc(OCCCCC)c(C)c1)[C@H]1CN[C@H](C(=O)O)[C@H]1CC(=O)O | 46% | 663 |  | 17% | 58%
29 | C=C(C)c1ccc(C(=C)[C@H]2CN[C@H](C(=O)O)[C@H]2CC(=O)O)cc1 | 61% | 132 | 3.6 | 17% | 66%
30 | C=C(c1ccc(CC)cc1)[C@H]1CN[C@H](C(=O)O)[C@H]1CC(=O)O | 63% | 82.2 | 7.7 | 22% | 73%
31 | C=C(c1cccc(-c2ccccc2)c1)[C@@H]1CN[C@H](C(=O)O)[C@H]1CC(=O)O | 0% | 3110 |  | 0% | 0%
32 | C=C(c1ccc(F)c(C)c1)[C@H]1CN[C@H](C(=O)O)[C@H]1CC(=O)O | 76% | 54.3 | 1.9 | 38% | 100%
33 | C=C(C)c1ccc(C(=C)[C@@H]2CN[C@H](C(=O)O)[C@H]2CC(=O)O)cc1 |  | 2300 | 5400 |  | 
34 | C=C(c1ccc(OCCc2ccccc2)c(OC)c1)[C@H]1CN[C@H](C(=O)O)[C@H]1CC(=O)O | 20% | 1280 |  | 2% | 44%
35 | C=C(c1cc(C)cc(C)c1)[C@H]1CN[C@H](C(=O)O)[C@H]1CC(=O)O | 73% | 169 | 9.5 | 23% | 108%
